Assay results reported in ChEMBL document CHEMBL5230177, “Inactivation of myostatin by photooxygenation using functionalized d-peptides” (RSC Med Chem, 2023).
Calls of active or inactive are those of the source. No cut-off for these calls is given here.

Key:
[1] = target: T1, Growth/differentiation factor 8 (Homo sapiens, UniProt O14793); assay: Photo-oxygenation mediated inactivation of human recombinant Myostatin expressed in Escherichia coli cells photoirradiated for 30 mins using LED followed by incubation with luciferase reporter transfected HEK293 cells for 4 hrs by luciferase reporter gene assay
T1 sequence (O14793 whole entry): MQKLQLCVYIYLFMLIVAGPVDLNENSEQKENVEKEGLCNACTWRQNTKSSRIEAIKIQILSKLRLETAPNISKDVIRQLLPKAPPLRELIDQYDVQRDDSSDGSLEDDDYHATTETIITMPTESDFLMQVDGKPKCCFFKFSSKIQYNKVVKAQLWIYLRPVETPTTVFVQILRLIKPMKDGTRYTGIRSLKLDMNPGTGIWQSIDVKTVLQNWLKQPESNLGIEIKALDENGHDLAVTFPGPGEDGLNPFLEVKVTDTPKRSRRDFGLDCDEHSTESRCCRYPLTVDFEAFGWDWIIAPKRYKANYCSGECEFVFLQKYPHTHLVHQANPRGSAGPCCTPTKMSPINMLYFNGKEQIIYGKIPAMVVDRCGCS
How it was run: (§1)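 Myostatin (1 μM in 10 mM phosphate, pH 7.4, with or without peptide) diluted in serum-free DMEM to 0.6 nM, irradiated at 730 nm for 30 min, then added to HEK293 cells. Cells were transfected 24 h with SBE-luc2P reporter plus TK-Renilla control, then held 8 h in serum/phenol red-free DMEM. Exposure 4 h, PBS wash, dual-luciferase read-out. Triplicate, mean ± s.d. (n = 3), Tukey's test.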

[2] = target: Growth/differentiation factor 8 (Homo sapiens) (UniProt O14793); assay: Photo-oxygenation of human recombinant Myostatin expressed in Escherichia coli cells assessed as oxygen adduct formation in myostatin peak fragment 79-90 at 3 uM measured after photoirradiation for 30 mins using LED by MALDI-TOF-MS analysis
How it was run: (§2)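 Myostatin stock (8 μM in 1 mM HCl) diluted to 1 μM in 10 mM phosphate, pH 7.4. Functionalized peptide (final 3 μM) or methylene blue (final 1 μM) added. Irradiated 30 min with 730 nm LED (14 mW) at room temperature. Then 50 mM DTT reduction (37 °C, 0.5 h), Lys-C digestion (1/20 w/w, 37 °C, 2.5 h), ZipTip desalting, MALDI-TOF MS of fragments.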

[3] = tested on: trypsin (Sus scrofa); assay: Stability of the compound assessed as trypsin (porcine pancreas)-mediated drug degradation at 100 uM measured after 3 hrs by MALDI-TOF-MS analysis
[4] = target: Growth/differentiation factor 8 (Homo sapiens) (UniProt O14793); assay: Photo-oxygenation mediated inactivation of human recombinant Myostatin expressed in Escherichia coli cells assessed as residual activity at 3 nM photoirradiated for 30 mins using LED followed by incubation with luciferase reporter transfected HEK293 cells for 4 hrs by luciferase reporter gene assay; conditions: time 4.5 hrs; how it was run: as §1
[5] = target: Growth/differentiation factor 8 (Homo sapiens) (UniProt O14793); assay: Photo-oxygenation of human recombinant Myostatin expressed in Escherichia coli cells assessed as oxygen adduct formation in myostatin peak fragment 55-78 at 3 uM measured after photoirradiation for 30 mins using LED by MALDI-TOF-MS analysis; how it was run: as §2
[6] = target: Growth/differentiation factor 8 (Homo sapiens) (UniProt O14793); assay: Photo-oxygenation of human recombinant Myostatin expressed in Escherichia coli cells assessed as oxygen adduct formation in myostatin peak fragment 40-54 at 3 uM measured after photoirradiation for 30 mins using LED by MALDI-TOF-MS analysis; how it was run: as §2
[7] = target: Growth/differentiation factor 8 (Homo sapiens) (UniProt O14793); assay: Inactivation of human recombinant Myostatin expressed in Escherichia coli cells at 3 nM incubated with luciferase reporter transfected HEK293 cells for 4 hrs by luciferase reporter gene assay
[8] = tested on: HEK293; assay: Phototoxicity against human HEK293 cells assessed as reduction in cell viability at 3 uM photoirradiated for 30 mins using LED followed by incubation with compound for 24 hrs by WST-1 assay; format: toxicity, cell-based; conditions: hek293, 24.5 h, time 1470 min
How it was run: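 HEK293 cells grown in DMEM with 10% FBS and non-essential amino acids at 37 °C, 5% CO2, seeded 2.0×10^4 cells/well. After 48 h, medium switched to serum- and phenol red-free DMEM containing 3 μM peptide or methylene blue. Cells irradiated with LED (λmax 730 nm, 30 min), then incubated 24 h. Viability read by WST-1; Student's t-test.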

[9] = tested on: chymotrypsin (Bos taurus); assay: Stability of the compound assessed as chymotrypsin (bovine pancreas)-mediated drug degradation at 100 uM measured after 3 hrs by MALDI-TOF-MS analysis
[10] = target: Amyloid-beta precursor protein (Homo sapiens) (UniProt P05067); assay: Photo-oxygenation of human Amyloid beta (1 to 42) assessed as oxygen adduct formation at 3 uM measured after photoirradiation for 30 mins using LED by MALDI-TOF-MS analysis
Chain of Amyloid-beta precursor protein (Homo sapiens) (P05067 whole entry): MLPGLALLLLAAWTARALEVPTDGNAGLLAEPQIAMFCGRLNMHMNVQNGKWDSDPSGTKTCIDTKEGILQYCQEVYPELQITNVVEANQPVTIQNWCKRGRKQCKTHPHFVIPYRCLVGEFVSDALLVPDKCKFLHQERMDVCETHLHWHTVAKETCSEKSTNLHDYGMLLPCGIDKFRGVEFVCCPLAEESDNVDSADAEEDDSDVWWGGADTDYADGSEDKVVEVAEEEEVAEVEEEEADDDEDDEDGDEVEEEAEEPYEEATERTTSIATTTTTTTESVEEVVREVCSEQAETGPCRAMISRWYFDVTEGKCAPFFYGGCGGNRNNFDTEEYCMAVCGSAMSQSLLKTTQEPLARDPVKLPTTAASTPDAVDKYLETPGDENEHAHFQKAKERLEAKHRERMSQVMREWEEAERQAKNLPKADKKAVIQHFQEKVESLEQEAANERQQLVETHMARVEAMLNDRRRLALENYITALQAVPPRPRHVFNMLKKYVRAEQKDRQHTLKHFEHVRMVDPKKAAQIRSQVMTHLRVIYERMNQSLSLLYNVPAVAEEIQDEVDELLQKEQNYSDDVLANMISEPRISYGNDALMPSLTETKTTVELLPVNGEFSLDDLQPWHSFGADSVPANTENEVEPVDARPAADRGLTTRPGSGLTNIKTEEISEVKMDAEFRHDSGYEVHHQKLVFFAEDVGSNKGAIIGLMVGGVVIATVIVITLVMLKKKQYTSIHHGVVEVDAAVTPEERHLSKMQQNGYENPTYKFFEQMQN
How it was run: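 Aβ1-42 formed in situ from isopeptide stock (250 μM in 0.1% TFA, ultracentrifuged), diluted to 20 μM in 10 mM phosphate, pH 7.4. Functionalized peptide (final 3 μM) or methylene blue (final 1 μM) added. Irradiated with 730 nm LED (14 mW, 3–5 cm) at room temperature. Reduced with 50 mM DTT (37 °C, 0.5 h), Lys-C digested (1/20 w/w, 37 °C, 2.5 h), desalted, analysed by MALDI-TOF MS.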

Compound: CC[C@@H](C)[C@@H](NC(=O)[C@@H](CCCNC(=N)N)NC(=O)[C@@H](CCc1ccccc1)NC(=O)[C@H](NC(=O)[C@@H](CCCCN)NC(=O)[C@H](NC(=O)[C@@H](CCCNC(=N)N)NC(=O)[C@H](NC(=O)[C@@H](Cc1ccc2ccccc2c1)NC(=O)[C@@H](CCCNC(=N)N)NC(=O)[C@@H](CCCCN)NC(=O)[C@H](NC(=O)[C@@H](CCCNC(=N)N)NC(=O)[C@@H](CC(C)C)NC(=O)CCc1cn(CCN2CCCc3cc(/C=C/C4=C(Br)C(/C=C/c5cc6c7c(c5)CCCN7CCC6)=[O+][B-](F)(C(F)(F)F)O4)ccc32)nn1)C1CCCCC1)[C@H](C)CC)C1CCCCC1)[C@H](C)CC)C(=O)N[C@H](Cc1ccc(O)cc1)C(=O)N[C@H](CCc1ccccc1)C(N)=O (stereo not given in full)
- IC50 [1]: 0.89 nM
- Activity [2]: Active
- Stability [3]: Stable
- Activity [4]: 41%
- Activity [5]: Active
- Activity [6]: inactive
- inhibition [7]: inactive
- Activity [8]: Non-Toxic
- Stability [9]: Stable
- Activity [10]: inactive
